Laboratory results: ChEMBL document CHEMBL3045952, “Design, synthesis, and fungicidal activity of novel analogues of pyrrolnitrin” (J Agric Food Chem, 2009)

What was measured:
Type in all cases: functional
Conditions in all cases: read-out: GI
[1] = system: Alternaria solani; assay: Fungicidal activity against Alternaria solani assessed as mycelium growth inhibition at 50 ug/mL by mycelium growth rate method
Outline: (§1)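 In vitro mycelium growth rate method, with fenpiclonil as control. Compounds were tested at 50, 20 and 10 μg mL-1. Mycelial diameters were measured once the mycelia had grown completely. Inhibition (%) = (D1 − D2)/D1 × 100, where D1 is the mean mycelial diameter in the blank and D2 is the mean diameter with compound.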

[2] = system: Fusarium graminearum; assay: Fungicidal activity against Fusarium graminearum assessed as mycelium growth inhibition at 50 ug/mL by mycelium growth rate method; outline: as §1
[3] = system: Botryosphaeria berengeriana; assay: Fungicidal activity against Botryosphaeria berengeriana assessed as mycelium growth inhibition at 10 ug/mL by mycelium growth rate method; outline: as §1
[4] = system: Fusarium oxysporum; assay: Fungicidal activity against Fusarium oxysporum assessed as mycelium growth inhibition at 50 ug/mL by mycelium growth rate method; outline: as §1
[5] = system: Fusarium graminearum; assay: Fungicidal activity against Fusarium graminearum assessed as mycelium growth inhibition at 10 ug/mL by mycelium growth rate method; outline: as §1
[6] = system: Botryosphaeria berengeriana; assay: Fungicidal activity against Botryosphaeria berengeriana assessed as mycelium growth inhibition at 20 ug/mL by mycelium growth rate method; outline: as §1
[7] = system: Fusarium oxysporum; assay: Fungicidal activity against Fusarium oxysporum assessed as mycelium growth inhibition at 10 ug/mL by mycelium growth rate method; outline: as §1
[8] = system: Mycosphaerella arachidis; assay: Fungicidal activity against Mycosphaerella arachidis assessed as mycelium growth inhibition at 10 ug/mL by mycelium growth rate method; outline: as §1
[9] = system: Alternaria solani; assay: Fungicidal activity against Alternaria solani assessed as mycelium growth inhibition at 10 ug/mL by mycelium growth rate method; outline: as §1
[10] = system: Fusarium graminearum; assay: Fungicidal activity against Fusarium graminearum assessed as mycelium growth inhibition at 20 ug/mL by mycelium growth rate method; outline: as §1
[11] = system: Mycosphaerella arachidis; assay: Fungicidal activity against Mycosphaerella arachidis assessed as mycelium growth inhibition at 50 ug/mL by mycelium growth rate method; outline: as §1
[12] = system: Mycosphaerella arachidis; assay: Fungicidal activity against Mycosphaerella arachidis assessed as mycelium growth inhibition at 20 ug/mL by mycelium growth rate method; outline: as §1
[13] = system: Fusarium oxysporum; assay: Fungicidal activity against Fusarium oxysporum assessed as mycelium growth inhibition at 20 ug/mL by mycelium growth rate method; outline: as §1
[14] = system: Alternaria solani; assay: Fungicidal activity against Alternaria solani assessed as mycelium growth inhibition at 20 ug/mL by mycelium growth rate method; outline: as §1
[15] = system: Botryosphaeria berengeriana; assay: Fungicidal activity against Botryosphaeria berengeriana assessed as mycelium growth inhibition at 50 ug/mL by mycelium growth rate method; outline: as §1

Row | SMILES | inhibition of growth at 50 µg/mL [1] | inhibition of growth at 50 µg/mL [2] | inhibition of growth at 10 µg/mL [3] | inhibition of growth at 50 µg/mL [4] | inhibition of growth at 10 µg/mL [5] | inhibition of growth at 20 µg/mL [6] | inhibition of growth at 10 µg/mL [7] | inhibition of growth at 10 µg/mL [8] | inhibition of growth at 10 µg/mL [9] | inhibition of growth at 20 µg/mL [10] | inhibition of growth at 50 µg/mL [11] | inhibition of growth at 20 µg/mL [12] | inhibition of growth at 20 µg/mL [13] | inhibition of growth at 20 µg/mL [14] | inhibition of growth at 50 µg/mL [15]
1 | O=[N+]([O-])c1cc(-c2c(Cl)cc(Cl)cc2[N+](=O)[O-])cs1 | 41% | 24% | 10% | 39% | 8% | 17% | 21% | 5% | 25% | 16% | 27% | 16% | 32% | 32% | 25%
2 | O=[N+]([O-])c1cc(-c2c(Cl)cc(Cl)c(Cl)c2[N+](=O)[O-])cs1 | 34% | 0% | 0% | 4% | 0% | 10% | 0% | 5% | 17% | 0% | 35% | 20% | 0% | 26% | 24%
3 | O=[N+]([O-])c1ccc(F)cc1-c1ccsc1[N+](=O)[O-] | 29% | 0% | 0% | 21% | 0% | 0% | 0% | 0% | 0% | 0% | 11% | 0% | 0% | 16% | 10%
4 | O=[N+]([O-])c1cc(-c2ccc(Cl)cc2[N+](=O)[O-])cs1 | 19% | 4% | 0% | 17% | 0% | 0% | 0% | 0% | 0% | 0% | 2% | 0% | 0% | 0% | 2%
5 | O=[N+]([O-])c1cc(-c2ccccc2[N+](=O)[O-])cs1 | 22% | 25% | 0% | 0% | 1% | 9% | 0% | 8% | 6% | 7% | 20% | 16% | 0% | 16% | 20%
6 | O=[N+]([O-])c1cc(-c2cc(F)ccc2[N+](=O)[O-])cs1 | 35% | 16% | 0% | 28% | 0% | 8% | 0% | 0% | 0% | 0% | 33% | 22% | 10% | 16% | 27%
7 | O=[N+]([O-])c1cc(F)ccc1-c1ccsc1[N+](=O)[O-] | 48% | 0% | 0% | 17% | 0% | 4% | 0% | 0% | 9% | 0% | 16% | 0% | 7% | 25% | 14%
